Reference: ChEMBL document CHEMBL1649284 (Antimicrob Agents Chemother, 2009)
Numbered stars: 1 amine (or outer) side, 2 acyl side, 3 side chain; on linkers, the order of the positions; unused ones are H or OH. Bridge positions count the residues as written; N and C are the ends. Square brackets hold non-standard residues; d marks the D form. Peptide text beside a SMILES is read from it. * marks the point of attachment. pTerphenylCO(4''-OnC5H11) = CCCCCOc1ccc(-c2ccc(-c3ccc(C(=O)*)cc3)cc2)cc1; Orn(4R-OH,5R-OH) = O=C([C@H](C[C@@H](O)[C@@H](O)N[*:3])N[*:1])[*:2]; hTyr(3S-OH,4S-OH) = N[C@H](C(=O)O)[C@H](O)[C@@H](O)c1ccc(O)cc1; Pro(3S-OH,4S-Me) = C[C@H]1CN[C@H](C(=O)O)[C@H]1O; Hyp = O=C(O)[C@@H]1C[C@@H](O)CN1

Key:
[1] = Drug level healthy human epithelial lining fluid at 200 mg, iv on day 1 as 200 mins infusion followed by maintenance dose of 100 mg every 24 hrs on days 2 and 3 as 100 mins infusions after 8 hrs of last dose; format: ADME, organism-based; conditions: read-out: Drug uptake
Summary of the method: (§1)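 Single bronchoscopy with BAL in healthy adults (5 per time point) after the third co-dose, following 6 h fasting. Supernatant (400 × g, 4°C, 10 min) mixed 1:1 with methanol. Both drugs measured by HPLC-MS/MS with saline surrogate-matrix calibrators. ELF volume estimated by urea dilution, with urea in BAL and simultaneous serum measured colorimetrically. Total drug reported.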

[2] = Elimination half life in healthy human at 200 mg, iv on day 1 as 200 mins infusion followed by maintenance dose of 100 mg every 24 hrs on days 2 and 3 as 100 mins infusions; format: ADME, organism-based; conditions: in vivo, read-out: beta t1/2 (converted)
[3] = Drug level healthy human epithelial lining fluid at 200 mg, iv on day 1 as 200 mins infusion followed by maintenance dose of 100 mg every 24 hrs on days 2 and 3 as 100 mins infusions after 4 hrs of last dose; format: ADME, organism-based; conditions: read-out: Drug uptake; summary of the method: as §1
[4] = Drug level healthy human alveolar macrophage at 200 mg, iv on day 1 as 200 mins infusion followed by maintenance dose of 100 mg every 24 hrs on days 2 and 3 as 100 mins infusions after 12 hrs of last dose; format: ADME, organism-based; conditions: alveolar macrophages, read-out: Drug uptake
Summary of the method: (§2)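 Single bronchoscopy with BAL in healthy adults (5 per time point) after the third co-dose, following 6 h fasting and lidocaine anaesthesia. BAL centrifuged at 400 × g, 4°C, 10 min. Cell pellet lysed in 0.9% NaCl/methanol (1:1). Both drugs measured by HPLC-MS/MS against saline surrogate-matrix standards. AM concentration calculated from manual cell counts and a mean AM volume of 2.42 μl/10^6 cells. Total drug reported.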

[5] = Drug level healthy human epithelial lining fluid at 200 mg, iv on day 1 as 200 mins infusion followed by maintenance dose of 100 mg every 24 hrs on days 2 and 3 as 100 mins infusions after 24 hrs of last dose; format: ADME, organism-based; conditions: read-out: Drug uptake; summary of the method: as §1
[6] = Drug level healthy human alveolar macrophage at 200 mg, iv on day 1 as 200 mins infusion followed by maintenance dose of 100 mg every 24 hrs on days 2 and 3 as 100 mins infusions after 24 hrs of last dose; format: ADME, organism-based; conditions: alveolar macrophages, read-out: Drug uptake; summary of the method: as §2
Homo sapiens [7] = assay: AUC (0 to t) in healthy human at 200 mg, iv on day 1 as 200 mins infusion followed by maintenance dose of 100 mg every 24 hrs on days 2 and 3 as 100 mins infusions; format: ADME, organism-based, Plasma; conditions: in vivo
Summary of the method: (§3)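 Duplicate blood draws at 0 h, 100 min (end of infusion), and 2, 4, 8, 12, 24 h after the day-3 dose start. Plasma measured by HPLC-MS/MS (range 50.0–20,000 ng/ml). Noncompartmental analysis, per participant; AUC0-τ by linear-log trapezoidal rule, τ = 24 h.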

[8] = Volume of distribution at steady state in healthy human at 200 mg, iv on day 1 as 200 mins infusion followed by maintenance dose of 100 mg every 24 hrs on days 2 and 3 as 100 mins infusions; format: ADME, organism-based; conditions: in vivo, read-out: Vdss; summary of the method: as §3
Homo sapiens [9] = assay: Total body clearance in healthy human at 200 mg, iv on day 1 as 200 mins infusion followed by maintenance dose of 100 mg every 24 hrs on days 2 and 3 as 100 mins infusions; format: ADME, organism-based; conditions: in vivo; summary of the method: as §3
[10] = Drug level healthy human plasma at 200 mg, iv on day 1 as 200 mins infusion followed by maintenance dose of 100 mg every 24 hrs on days 2 and 3 as 100 mins infusions after 8 hrs of last dose; format: ADME, organism-based; conditions: read-out: Drug uptake
[11] = Cmax in healthy human at 200 mg, iv on day 1 as 200 mins infusion followed by maintenance dose of 100 mg every 24 hrs on days 2 and 3 as 100 mins infusions; format: ADME, organism-based; set-up: dose 200 mg, route intravenous; conditions: in vivo; summary of the method: as §3
[12] = Drug level healthy human plasma at 200 mg, iv on day 1 as 200 mins infusion followed by maintenance dose of 100 mg every 24 hrs on days 2 and 3 as 100 mins infusions after 4 hrs of last dose; format: ADME, organism-based; conditions: read-out: Drug uptake
[13] = Drug level healthy human plasma at 200 mg, iv on day 1 as 200 mins infusion followed by maintenance dose of 100 mg every 24 hrs on days 2 and 3 as 100 mins infusions after 12 hrs of last dose; format: ADME, organism-based; conditions: read-out: Drug uptake
[14] = Drug level healthy human alveolar macrophage at 200 mg, iv on day 1 as 200 mins infusion followed by maintenance dose of 100 mg every 24 hrs on days 2 and 3 as 100 mins infusions after 4 hrs of last dose; format: ADME, organism-based; conditions: alveolar macrophages, read-out: Drug uptake; summary of the method: as §2
[15] = Drug level healthy human plasma at 200 mg, iv on day 1 as 200 mins infusion followed by maintenance dose of 100 mg every 24 hrs on days 2 and 3 as 100 mins infusions after 24 hrs of last dose; format: ADME, organism-based; conditions: read-out: Drug uptake
[16] = Drug level healthy human epithelial lining fluid at 200 mg, iv on day 1 as 200 mins infusion followed by maintenance dose of 100 mg every 24 hrs on days 2 and 3 as 100 mins infusions after 12 hrs of last dose; format: ADME, organism-based; conditions: read-out: Drug uptake; summary of the method: as §1
[17] = Drug level healthy human alveolar macrophage at 200 mg, iv on day 1 as 200 mins infusion followed by maintenance dose of 100 mg every 24 hrs on days 2 and 3 as 100 mins infusions after 8 hrs of last dose; format: ADME, organism-based; conditions: alveolar macrophages, read-out: Drug uptake; summary of the method: as §2
[18] = Tmax in healthy human at 200 mg, iv on day 1 as 200 mins infusion followed by maintenance dose of 100 mg every 24 hrs on days 2 and 3 as 100 mins infusions; format: ADME, organism-based; conditions: in vivo; summary of the method: as §3
[19] = Tmax in healthy human at 6 mg/kg, iv for every 12 hrs on day 1 as 120 mins infusions followed by maintenance dose of 4 mg/kg every 12 hrs on day 2 and single 4 mg/kg dose on day 3 as 100 mins infusions; format: ADME, organism-based; conditions: in vivo
Summary of the method: (§4)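 Dose by actual body weight, rounded to nearest mg. Duplicate plasma samples at 0 h, 100 min, and 2, 4, 8, 12, 24 h after the day-3 dose start. HPLC-MS/MS (range 10.0–5,000 ng/ml). Noncompartmental analysis per participant; AUC0-τ by linear-log trapezoidal rule, τ = 12 h.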

[20] = Drug level in healthy human alveolar macrophage at 6 mg/kg, iv for every 12 hrs on day 1 as 120 mins infusions followed by maintenance dose of 4 mg/kg every 12 hrs on day 2 and single 4 mg/kg dose on day 3 as 100 mins infusions after 4 hrs of last dose; format: ADME, organism-based; conditions: alveolar macrophages, read-out: Drug uptake; summary of the method: as §2
[21] = AUC (0 to t) in healthy human at 6 mg/kg, iv for every 12 hrs on day 1 as 120 mins infusions followed by maintenance dose of 4 mg/kg every 12 hrs on day 2 and single 4 mg/kg dose on day 3 as 100 mins infusions; format: ADME, organism-based; conditions: plasma; summary of the method: as §4
[22] = Drug level in healthy human epithelial lining fluid at 6 mg/kg, iv for every 12 hrs on day 1 as 120 mins infusions followed by maintenance dose of 4 mg/kg every 12 hrs on day 2 and single 4 mg/kg dose on day 3 as 100 mins infusions after 4 hrs of last dose; format: ADME, organism-based; conditions: read-out: Drug uptake; summary of the method: as §1
[23] = Drug level in healthy human alveolar macrophage at 6 mg/kg, iv for every 12 hrs on day 1 as 120 mins infusions followed by maintenance dose of 4 mg/kg every 12 hrs on day 2 and single 4 mg/kg dose on day 3 as 100 mins infusions after 8 hrs of last dose; format: ADME, organism-based; conditions: alveolar macrophages, read-out: Drug uptake; summary of the method: as §2
[24] = Drug level in healthy human epithelial lining fluid at 6 mg/kg, iv for every 12 hrs on day 1 as 120 mins infusions followed by maintenance dose of 4 mg/kg every 12 hrs on day 2 and single 4 mg/kg dose on day 3 as 100 mins infusions after 12 hrs of last dose; format: ADME, organism-based; conditions: read-out: Drug uptake; summary of the method: as §1
[25] = Drug level healthy human plasma at 6 mg/kg, iv for every 12 hrs on day 1 as 120 mins infusions followed by maintenance dose of 4 mg/kg every 12 hrs on day 2 and single 4 mg/kg dose on day 3 as 100 mins infusions after 8 hrs of last dose; format: ADME, organism-based; conditions: read-out: Drug uptake
[26] = Volume of distribution at steady state in healthy human at 6 mg/kg, iv for every 12 hrs on day 1 as 120 mins infusions followed by maintenance dose of 4 mg/kg every 12 hrs on day 2 and single 4 mg/kg dose on day 3 as 100 mins infusions; format: ADME, organism-based; conditions: in vivo, read-out: Vdss; summary of the method: as §4
[27] = Drug level in healthy human epithelial lining fluid at 6 mg/kg, iv for every 12 hrs on day 1 as 120 mins infusions followed by maintenance dose of 4 mg/kg every 12 hrs on day 2 and single 4 mg/kg dose on day 3 as 100 mins infusions after 8 hrs of last dose; format: ADME, organism-based; conditions: read-out: Drug uptake; summary of the method: as §1
[28] = Drug level in healthy human alveolar macrophage at 6 mg/kg, iv for every 12 hrs on day 1 as 120 mins infusions followed by maintenance dose of 4 mg/kg every 12 hrs on day 2 and single 4 mg/kg dose on day 3 as 100 mins infusions after 12 hrs of last dose; format: ADME, organism-based; conditions: alveolar macrophages, read-out: Drug uptake; summary of the method: as §2
[29] = Drug level healthy human plasma at 6 mg/kg, iv for every 12 hrs on day 1 as 120 mins infusions followed by maintenance dose of 4 mg/kg every 12 hrs on day 2 and single 4 mg/kg dose on day 3 as 100 mins infusions after 12 hrs of last dose; format: ADME, organism-based; conditions: read-out: Drug uptake
[30] = Elimination half life in healthy human at 6 mg/kg, iv for every 12 hrs on day 1 as 120 mins infusions followed by maintenance dose of 4 mg/kg every 12 hrs on day 2 and single 4 mg/kg dose on day 3 as 100 mins infusions; format: ADME, organism-based; conditions: in vivo, read-out: beta t1/2 (converted)
[31] = Drug level healthy human plasma at 6 mg/kg, iv for every 12 hrs on day 1 as 120 mins infusions followed by maintenance dose of 4 mg/kg every 12 hrs on day 2 and single 4 mg/kg dose on day 3 as 100 mins infusions after 4 hrs of last dose; format: ADME, organism-based; conditions: read-out: Drug uptake
[32] = Cmax in healthy human at 6 mg/kg, iv for every 12 hrs on day 1 as 120 mins infusions followed by maintenance dose of 4 mg/kg every 12 hrs on day 2 and single 4 mg/kg dose on day 3 as 100 mins infusions; format: ADME, organism-based; set-up: dose 6 mg/kg, route intravenous; conditions: in vivo; summary of the method: as §4

## CCCCCOc1ccc(-c2ccc(-c3ccc(C(=O)N[C@H]4C[C@@H](O)[C@@H](O)NC(=O)[C@@H]5[C@@H](O)[C@@H](C)CN5C(=O)[C@H]([C@@H](C)O)NC(=O)[C@H]([C@H](O)[C@@H](O)c5ccc(O)cc5)NC(=O)[C@@H]5C[C@@H](O)CN5C(=O)[C@H]([C@@H](C)O)NC4=O)cc3)cc2)cc1 [ANIDULAFUNGIN] ({pTerphenylCO(4''-OnC5H11)}-[Orn(4R-OH,5R-OH)]T[Hyp][hTyr(3S-OH,4S-OH)]T[Pro(3S-OH,4S-Me)]; lactam 1-C)
[1]
  concentration at 8 h: 800 ng/mL
[2]
  half-life: 20.8 h
[3]
  concentration at 4 h: 900 ng/mL
[4]
  concentration at 12 h: 42700 ng/mL
[5]
  concentration at 24 h: 1100 ng/mL
[6]
  concentration at 24 h: 103000 ng/mL
Homo sapiens [7]
  AUC: 101000 ng·h/mL
[8]
  Vd: 30.8 L
Homo sapiens [9]
  clearance: 17.1 mL/min
[10]
  concentration at 8 h: 5100 ng/mL
[11]
  Cmax: 6600 ng/mL
[12]
  concentration at 4 h: 6000 ng/mL
[13]
  concentration at 12 h: 4400 ng/mL
[14]
  concentration at 4 h: 44600 ng/mL
[15]
  concentration at 24 h: 3000 ng/mL
[16]
  concentration at 12 h: 800 ng/mL
[17]
  concentration at 8 h: 37900 ng/mL
[18]
  Tmax: 1.9 h

## C[C@@H](c1ncncc1F)[C@](O)(Cn1cncn1)c1ccc(F)cc1F [VORICONAZOLE]
[19]
  Tmax: 1.8 h
[20]
  concentration at 4 h: 20600 ng/mL
[21]
  AUC(0-t): 39500 ng·h/mL
[22]
  concentration at 4 h: 48300 ng/mL
[23]
  concentration at 8 h: 10300 ng/mL
[24]
  concentration at 12 h: 17200 ng/mL
[25]
  concentration at 8 h: 1700 ng/mL
[26]
  Vd: 110 L
[27]
  concentration at 8 h: 10100 ng/mL
[28]
  concentration at 12 h: 14400 ng/mL
[29]
  concentration at 12 h: 2200 ng/mL
[30]
  half-life: 6.9 h
[31]
  concentration at 4 h: 5300 ng/mL
[32]
  Cmax: 5300 ng/mL
